Test results published in ChEMBL document CHEMBL1123415, “Benzo[a]carbazole derivatives. Synthesis, estrogen receptor binding affinities, and mammary tumor inhibiting activity” (1986).

Tests used:
[1] = target: Estrogen receptor (Bos taurus) (UniProt Q9XSB5+P49884); assay: Evaluated for relative binding affinity (RBA) for calf uterine estrogen receptor; type: protein assay
Procedure, shortened: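 Calf uterine cytosol (105000g supernatant; final protein 3 mg/mL) in Tris-EDTA-azide buffer pH 7.5. Incubated with 5 nM [³H]estradiol and competitor (10⁻⁹–10⁻⁴ M) for 18 h at 4 °C. Free ligand removed with dextran-coated charcoal, bound counted by scintillation. Nonspecific binding measured with 5 μM estradiol. RBA = estradiol/competitor molar ratio at 50% displacement ×100.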

[2] = tested on: MCF7; assay: Inhibition of [3H]thymidine incorporation into hormone sensitive MCF-7 human breast cancer cells at 10e-6 M; type: functional
Procedure, shortened: (§1)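 MCF-7 cells kept two weeks in medium with 5% charcoal-treated calf serum, 37 °C, 5% CO₂. About 2×10⁴ cells per well; compound added next day in 0.1% ethanol, ethanol-only controls, medium changed on day 4. Cells counted on day 7 by Coulter counter; [³H]thymidine 1 μCi/well for 2 h. Mean of six dishes.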

[3] = tested on: MCF7; assay: Inhibition of [3H]thymidine incorporation into hormone sensitive MCF-7 human breast cancer cells at 10e-5 M; type: functional; procedure, shortened: as §1
[4] = tested on: MCF7; assay: Reduction of cell number of hormone sensitive MCF-7 human breast cancer cells at 10e-6 M
[5] = tested on: MCF7; assay: Reduction of cell number of hormone sensitive MCF-7 human breast cancer cells at 10e-5 M
[6] = target: T1, Estrogen receptor (Mus musculus) (UniProt O08537+P19785); assay: Uterotrophic activity in mice as uterus dry weight (mg)/body weight (g) *100 at 25 ug; type: functional, tissue-based
Procedure, shortened: (§2)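 Immature 19-day-old female NMRI mice, 10 per group. Compound in olive oil injected sc on 3 consecutive days, dose per animal; vehicle-only controls, estrone as reference. Killed 24 h after last injection. Uteri fixed in Bouin solution, dried at 100 °C for 24 h. Value = uterine dry weight (mg)/body weight (g) ×100, mean of 10 animals ± SD.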

[7] = target: T1, Estrogen receptor (Mus musculus); assay: Uterotrophic activity in mice as uterus dry weight (mg)/body weight (g) *100 at 1 ug; type: functional, tissue-based; procedure, shortened: as §2
[8] = target: T1, Estrogen receptor (Mus musculus); assay: Uterotrophic activity in mice as uterus dry weight (mg)/body weight (g) *100 at 0.2 ug; type: functional, tissue-based; procedure, shortened: as §2
[9] = target: T1, Estrogen receptor (Mus musculus); assay: Uterotrophic activity in mice as uterus dry weight (mg)/body weight (g) *100 at 5 ug; type: functional, tissue-based; procedure, shortened: as §2

T1 sequence (O08537 whole entry, looked up): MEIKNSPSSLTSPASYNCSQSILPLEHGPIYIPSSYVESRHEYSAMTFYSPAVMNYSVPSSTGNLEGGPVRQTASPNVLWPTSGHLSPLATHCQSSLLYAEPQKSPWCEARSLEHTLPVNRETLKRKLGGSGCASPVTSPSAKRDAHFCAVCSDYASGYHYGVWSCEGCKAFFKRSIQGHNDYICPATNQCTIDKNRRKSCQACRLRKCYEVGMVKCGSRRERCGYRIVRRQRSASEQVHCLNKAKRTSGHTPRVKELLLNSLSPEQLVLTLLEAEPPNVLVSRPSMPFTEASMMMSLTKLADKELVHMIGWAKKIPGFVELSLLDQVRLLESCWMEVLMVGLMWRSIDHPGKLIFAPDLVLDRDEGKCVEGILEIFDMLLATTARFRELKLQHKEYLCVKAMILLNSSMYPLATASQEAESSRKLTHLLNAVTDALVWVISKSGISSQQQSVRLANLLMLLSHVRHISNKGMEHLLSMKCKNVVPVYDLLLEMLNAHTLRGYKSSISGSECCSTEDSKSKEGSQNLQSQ
T1 sequence (P19785 whole entry, looked up): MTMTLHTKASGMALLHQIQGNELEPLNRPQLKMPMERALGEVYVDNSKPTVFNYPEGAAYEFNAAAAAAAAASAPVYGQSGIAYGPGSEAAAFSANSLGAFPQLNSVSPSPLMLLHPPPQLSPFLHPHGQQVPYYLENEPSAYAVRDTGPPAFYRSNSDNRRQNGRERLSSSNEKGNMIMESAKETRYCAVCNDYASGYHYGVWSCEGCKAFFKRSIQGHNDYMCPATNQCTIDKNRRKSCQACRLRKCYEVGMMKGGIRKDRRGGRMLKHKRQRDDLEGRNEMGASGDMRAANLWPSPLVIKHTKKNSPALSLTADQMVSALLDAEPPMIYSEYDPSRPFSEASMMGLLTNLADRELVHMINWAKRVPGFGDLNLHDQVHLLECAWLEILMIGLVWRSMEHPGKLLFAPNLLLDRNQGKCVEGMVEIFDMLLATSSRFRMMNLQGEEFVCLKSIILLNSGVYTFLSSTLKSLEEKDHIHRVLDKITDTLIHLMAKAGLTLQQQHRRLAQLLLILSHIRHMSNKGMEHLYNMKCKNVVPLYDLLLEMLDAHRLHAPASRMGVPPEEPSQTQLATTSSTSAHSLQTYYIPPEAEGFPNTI

Row | Structure (SMILES) | relative binding affinity (RBA) [1] | also measured
1 | CCn1c2cc(O)ccc2c2ccc3ccccc3c21 | 0.01 | –
2 | CCn1c2ccc(O)cc2c2ccc3ccccc3c21 | < 0.01 | –
3 | CCn1c2cc(O)ccc2c2ccc3cc(O)ccc3c21 | 20 | –
4 | CCn1c2ccc(O)cc2c2ccc3cc(O)ccc3c21 | 6.5 | Activity [2]: 26460; Activity [3]: 1040; cell number [4]: 24100; cell number [5]: 5200
5 | CCn1c2c(c3ccc(O)cc31)CCc1cc(O)ccc1-2 | 30 | –
6 | CCn1c2c(c3cc(O)ccc31)CCc1ccc(O)cc1-2 | 0.7 | –
7 | CCn1c2c(c3cc(O)ccc31)CCc1ccccc1-2 | 0.06 | –
8 | CCn1c2c(c3ccccc31)CCc1cc(O)ccc1-2 | 1.8 | –
9 | CCn1c2ccc(O)cc2c2ccc3c(O)cccc3c21 | 0.1 | –
10 | CCn1c2c(c3ccc(O)cc31)CCc1ccc(O)cc1-2 | 9.7 | –
11 | CCCn1c2cc(O)ccc2c2ccc3cc(O)ccc3c21 | 13 | –
12 | Cn1c2c(c3ccc(O)cc31)CCc1cc(O)ccc1-2 | 9.6 | –
13 | CCn1c2c(c3ccc(O)cc31)CCc1c(O)cccc1-2 | 1.3 | –
14 | CCn1c2c(c3ccc(OC(C)=O)cc31)CCc1cc(OC(C)=O)ccc1-2 | – | Activity [6]: 43.9; Activity [7]: 29.3; Activity [8]: 20.3; Activity [9]: 45.8
15 | CCCCn1c2cc(O)ccc2c2ccc3cc(O)ccc3c21 | 2.3 | –
